From BindingDB's records for doi:10.1016/j.ejmech.2021.113996 (The University of Michigan Medical School, 2022)

Columns and labels:
[1] = target: Phosphatidylinositol 4,5-bisphosphate 3-kinase catalytic subunit alpha isoform (Homo sapiens, UniProt P42336); test: Inhibition of human PI3Kalpha by TR-FRET based Adapta assay
[2] = target: T1, Phosphatidylinositol 4,5-bisphosphate 3-kinase catalytic subunit delta isoform (Homo sapiens, UniProt O00329); test: Inhibition of human PI3Kdelta by TR-FRET based Adapta assay
T1 sequence (O00329 whole entry): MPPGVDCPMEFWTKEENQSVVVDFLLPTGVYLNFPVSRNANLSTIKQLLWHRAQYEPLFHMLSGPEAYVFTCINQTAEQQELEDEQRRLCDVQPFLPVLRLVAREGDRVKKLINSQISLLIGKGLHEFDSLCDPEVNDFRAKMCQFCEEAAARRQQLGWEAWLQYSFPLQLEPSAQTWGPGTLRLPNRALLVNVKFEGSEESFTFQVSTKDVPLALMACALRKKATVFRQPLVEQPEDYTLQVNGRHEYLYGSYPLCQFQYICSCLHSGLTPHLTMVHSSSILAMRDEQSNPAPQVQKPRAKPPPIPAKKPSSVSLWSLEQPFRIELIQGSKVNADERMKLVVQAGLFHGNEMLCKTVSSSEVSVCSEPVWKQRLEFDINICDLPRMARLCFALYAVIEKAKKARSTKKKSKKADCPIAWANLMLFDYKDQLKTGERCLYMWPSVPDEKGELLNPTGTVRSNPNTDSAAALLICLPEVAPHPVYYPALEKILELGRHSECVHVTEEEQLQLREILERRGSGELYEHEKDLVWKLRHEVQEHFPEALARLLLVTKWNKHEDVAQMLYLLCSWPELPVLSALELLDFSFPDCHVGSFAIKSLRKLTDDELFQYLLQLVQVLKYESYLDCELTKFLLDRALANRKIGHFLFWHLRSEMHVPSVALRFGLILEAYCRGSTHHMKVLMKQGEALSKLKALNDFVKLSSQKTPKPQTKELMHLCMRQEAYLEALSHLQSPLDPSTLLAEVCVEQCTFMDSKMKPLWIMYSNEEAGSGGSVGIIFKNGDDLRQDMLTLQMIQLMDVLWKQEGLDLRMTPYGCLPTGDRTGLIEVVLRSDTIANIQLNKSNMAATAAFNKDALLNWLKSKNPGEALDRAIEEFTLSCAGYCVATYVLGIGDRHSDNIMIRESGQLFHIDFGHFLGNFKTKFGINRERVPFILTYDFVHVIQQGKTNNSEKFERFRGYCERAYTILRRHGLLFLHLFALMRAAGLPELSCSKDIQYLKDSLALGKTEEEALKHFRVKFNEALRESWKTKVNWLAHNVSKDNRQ

[3] = target: Phosphatidylinositol 4,5-bisphosphate 3-kinase catalytic subunit gamma isoform (Homo sapiens, UniProt P48736); test: Inhibition of human PI3Kgamma by TR-FRET based Adapta assay
Sequence of Phosphatidylinositol 4,5-bisphosphate 3-kinase catalytic subunit gamma isoform (P48736 whole entry, canonical isoform): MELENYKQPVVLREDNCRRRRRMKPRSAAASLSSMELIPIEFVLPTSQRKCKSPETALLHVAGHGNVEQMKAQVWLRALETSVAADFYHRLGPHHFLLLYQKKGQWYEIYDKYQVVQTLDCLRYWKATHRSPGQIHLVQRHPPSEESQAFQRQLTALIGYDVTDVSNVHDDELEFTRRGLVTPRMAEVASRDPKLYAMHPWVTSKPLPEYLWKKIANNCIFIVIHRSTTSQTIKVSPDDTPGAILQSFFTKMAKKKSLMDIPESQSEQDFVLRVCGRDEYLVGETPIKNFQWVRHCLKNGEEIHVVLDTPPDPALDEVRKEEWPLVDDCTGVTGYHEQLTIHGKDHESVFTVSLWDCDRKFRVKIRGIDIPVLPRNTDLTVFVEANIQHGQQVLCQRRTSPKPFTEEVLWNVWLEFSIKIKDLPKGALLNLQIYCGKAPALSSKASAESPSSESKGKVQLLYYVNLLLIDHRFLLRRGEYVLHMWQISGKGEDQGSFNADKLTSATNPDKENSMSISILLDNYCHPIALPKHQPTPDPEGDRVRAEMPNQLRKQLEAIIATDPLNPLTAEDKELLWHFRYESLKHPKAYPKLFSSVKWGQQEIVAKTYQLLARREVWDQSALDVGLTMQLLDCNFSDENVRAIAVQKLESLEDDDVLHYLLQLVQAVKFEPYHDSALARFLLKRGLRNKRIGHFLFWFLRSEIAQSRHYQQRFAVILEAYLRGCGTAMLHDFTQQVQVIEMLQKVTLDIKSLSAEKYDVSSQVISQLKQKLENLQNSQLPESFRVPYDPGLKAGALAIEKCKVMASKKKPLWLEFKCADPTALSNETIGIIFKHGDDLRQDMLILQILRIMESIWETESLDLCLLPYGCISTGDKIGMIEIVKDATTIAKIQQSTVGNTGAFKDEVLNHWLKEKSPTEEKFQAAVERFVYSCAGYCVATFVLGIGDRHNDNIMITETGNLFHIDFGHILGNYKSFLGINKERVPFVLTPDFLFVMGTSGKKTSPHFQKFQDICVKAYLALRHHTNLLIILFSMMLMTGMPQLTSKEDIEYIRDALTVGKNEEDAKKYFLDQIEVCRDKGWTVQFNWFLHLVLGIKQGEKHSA

[4] = target: Phosphatidylinositol 4,5-bisphosphate 3-kinase catalytic subunit beta isoform (Homo sapiens, UniProt P42338); test: Inhibition of human PI3Kbeta by TR-FRET based Adapta assay
Sequence of Phosphatidylinositol 4,5-bisphosphate 3-kinase catalytic subunit beta isoform (P42338 whole entry, canonical isoform): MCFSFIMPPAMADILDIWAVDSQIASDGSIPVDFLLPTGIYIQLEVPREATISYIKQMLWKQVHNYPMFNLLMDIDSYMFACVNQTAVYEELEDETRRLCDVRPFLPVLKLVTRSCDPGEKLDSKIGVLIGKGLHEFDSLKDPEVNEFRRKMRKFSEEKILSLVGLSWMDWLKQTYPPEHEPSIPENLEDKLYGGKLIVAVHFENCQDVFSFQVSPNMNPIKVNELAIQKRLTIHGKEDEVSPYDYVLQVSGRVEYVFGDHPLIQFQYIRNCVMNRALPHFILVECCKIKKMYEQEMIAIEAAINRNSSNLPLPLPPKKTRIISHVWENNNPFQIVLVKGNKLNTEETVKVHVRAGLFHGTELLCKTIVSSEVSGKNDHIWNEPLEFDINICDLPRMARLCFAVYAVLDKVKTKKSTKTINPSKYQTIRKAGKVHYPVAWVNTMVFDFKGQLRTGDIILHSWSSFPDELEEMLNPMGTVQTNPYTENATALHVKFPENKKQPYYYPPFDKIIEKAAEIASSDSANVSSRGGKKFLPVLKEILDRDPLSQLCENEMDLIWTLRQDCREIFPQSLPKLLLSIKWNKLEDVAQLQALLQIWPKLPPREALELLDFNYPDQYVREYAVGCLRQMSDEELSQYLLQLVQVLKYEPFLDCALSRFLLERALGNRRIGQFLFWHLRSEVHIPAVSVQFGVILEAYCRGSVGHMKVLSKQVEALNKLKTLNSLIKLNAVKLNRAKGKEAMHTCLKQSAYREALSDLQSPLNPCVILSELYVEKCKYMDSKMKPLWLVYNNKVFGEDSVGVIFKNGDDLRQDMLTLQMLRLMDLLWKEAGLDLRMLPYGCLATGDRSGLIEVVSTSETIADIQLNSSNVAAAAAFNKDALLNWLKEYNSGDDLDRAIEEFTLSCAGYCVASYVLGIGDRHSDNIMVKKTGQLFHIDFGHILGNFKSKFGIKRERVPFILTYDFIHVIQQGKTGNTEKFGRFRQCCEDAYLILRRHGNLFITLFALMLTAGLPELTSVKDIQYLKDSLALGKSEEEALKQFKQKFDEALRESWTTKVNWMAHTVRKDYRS
Method in brief: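 Purified human PI3K isoforms α, β, γ and δ assayed by fluorescence-based Adapta TR-FRET lipid kinase assay (outsourced). Inhibitor range 0.1 nM–10 μM. IC₅₀ is the mean ± SEM of three experiments, each run in duplicate.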

Sequence of Phosphatidylinositol 4,5-bisphosphate 3-kinase catalytic subunit alpha isoform (P42336 whole entry, canonical isoform): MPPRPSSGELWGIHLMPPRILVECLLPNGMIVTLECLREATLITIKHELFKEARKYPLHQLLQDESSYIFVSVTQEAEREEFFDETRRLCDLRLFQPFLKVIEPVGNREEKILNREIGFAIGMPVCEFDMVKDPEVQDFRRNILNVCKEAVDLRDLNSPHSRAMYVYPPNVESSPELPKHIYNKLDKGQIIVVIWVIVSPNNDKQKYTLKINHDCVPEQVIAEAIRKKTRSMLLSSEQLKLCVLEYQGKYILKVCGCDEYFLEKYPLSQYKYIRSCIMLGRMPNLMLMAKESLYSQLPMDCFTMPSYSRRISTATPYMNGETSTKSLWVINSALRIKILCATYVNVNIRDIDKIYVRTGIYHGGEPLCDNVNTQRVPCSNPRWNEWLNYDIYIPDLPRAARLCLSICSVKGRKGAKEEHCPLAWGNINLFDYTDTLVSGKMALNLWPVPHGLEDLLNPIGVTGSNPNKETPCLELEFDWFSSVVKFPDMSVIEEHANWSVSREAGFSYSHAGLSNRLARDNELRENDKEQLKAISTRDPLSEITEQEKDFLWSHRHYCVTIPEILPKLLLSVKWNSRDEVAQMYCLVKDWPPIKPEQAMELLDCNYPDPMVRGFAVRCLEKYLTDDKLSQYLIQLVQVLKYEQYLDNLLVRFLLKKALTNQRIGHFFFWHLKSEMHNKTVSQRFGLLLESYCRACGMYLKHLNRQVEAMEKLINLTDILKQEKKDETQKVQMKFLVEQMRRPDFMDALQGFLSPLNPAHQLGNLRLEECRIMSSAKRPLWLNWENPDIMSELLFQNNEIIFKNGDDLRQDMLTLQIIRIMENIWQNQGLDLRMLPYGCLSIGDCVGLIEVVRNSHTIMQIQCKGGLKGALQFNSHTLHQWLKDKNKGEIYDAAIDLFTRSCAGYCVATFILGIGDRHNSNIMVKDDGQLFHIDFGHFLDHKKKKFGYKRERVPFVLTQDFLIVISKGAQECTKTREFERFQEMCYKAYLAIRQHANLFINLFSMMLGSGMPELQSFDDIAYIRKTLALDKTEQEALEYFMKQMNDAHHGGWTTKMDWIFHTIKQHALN

SMILES	IC50 [1] [nM]	IC50 [2] [nM]	IC50 [3] [nM]	IC50 [4] [nM]
FC(F)c1nc2ccccc2n1-c1nc(N2CCNCC2)nc(N2CCOCC2)n1	180	142	–	–
CC(=O)N1CCN(c2nc(N3CCOCC3)nc(-n3c(C(F)F)nc4ccccc43)n2)CC1	8.2	2.9	–	–
CNCCN(CCO)c1nc(N2CCOCC2)nc(-n2c(C(F)F)nc3ccccc32)n1	148	47	869	627
